Data taken from ChEMBL document CHEMBL1141056, “Aqua mediated synthesis of substituted 2-amino-4H-chromenes and in vitro study as antibacterial agents” (Bioorg Med Chem Lett, 2005).

Key:
Type in all cases: functional, organism-based
Staphylococcus aureus [1] = test: Antibacterial activity against Staphylococcus aureus (ATCC 25923) at concentration 2.0 uM/ml in dimethylformamide, + = resistant
Summary of the method: (§1)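 Broth microdilution MIC per NCCLS standard protocol. Compounds dissolved in DMF and doubling-diluted in Mueller Hinton broth across 0.5–128 µg/ml; ampicillin run alongside. Inoculum adjusted to McFarland 0.5 and diluted to approx. 5×10^5 cfu/ml final per well. Plates held overnight at 37 °C. Growth scored per concentration: + resistant, − susceptible. Each plate carried broth+inoculum and broth-only control wells.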

Staphylococcus aureus [2] = test: Antibacterial activity against Staphylococcus aureus (ATCC 25923) at concentration 32.0 uM/ml in dimethylformamide, + = resistant; summary of the method: as §1
Staphylococcus aureus [3] = test: Antibacterial activity against Staphylococcus aureus (ATCC 25923) at concentration 16.0 uM/ml in dimethylformamide, + = resistant; summary of the method: as §1
Staphylococcus aureus [4] = test: Antibacterial activity against Staphylococcus aureus (ATCC 25923) at concentration 1.0 uM/ml in dimethylformamide, + = resistant; summary of the method: as §1
Pseudomonas aeruginosa [5] = test: Antibacterial activity against Pseudomonas aeruginosa (ATCC 27853) at concentration 4.0 uM/ml in dimethylformamide, + = resistant; summary of the method: as §1
Pseudomonas aeruginosa [6] = test: Antibacterial activity against Pseudomonas aeruginosa (ATCC 27853) at concentration 8.0 uM/ml in dimethylformamide, + = resistant; summary of the method: as §1
Escherichia coli [7] = test: Antibacterial activity against Escherichia coli (ATCC 25922) at concentration 8.0 uM/ml in dimethylformamide, + = resistant; summary of the method: as §1
Escherichia coli [8] = test: Antibacterial activity against Escherichia coli (ATCC 25922) at concentration 1.0 uM/ml in dimethylformamide, + = resistant; summary of the method: as §1
Staphylococcus aureus [9] = test: Antibacterial activity against Staphylococcus aureus (ATCC 25923) at concentration 64.0 uM/ml in dimethylformamide, + = resistant; summary of the method: as §1
Escherichia coli [10] = test: Antibacterial activity against Escherichia coli (ATCC 25922) at concentration 4.0 uM/ml in dimethylformamide, + = resistant; summary of the method: as §1
Escherichia coli [11] = test: Antibacterial activity against Escherichia coli (ATCC 25922) at concentration 2.0 uM/ml in dimethylformamide, + = resistant; summary of the method: as §1
Escherichia coli [12] = test: Antibacterial activity against Escherichia coli (ATCC 25922) at concentration 32.0 uM/ml in dimethylformamide, + = resistant; summary of the method: as §1
Pseudomonas aeruginosa [13] = test: Antibacterial activity against Pseudomonas aeruginosa (ATCC 27853) at concentration 0.5 uM/ml in dimethylformamide, + = resistant; summary of the method: as §1
Escherichia coli [14] = test: Antibacterial activity against Escherichia coli (ATCC 25922) at concentration 0.5 uM/ml in dimethylformamide, + = resistant; summary of the method: as §1
Pseudomonas aeruginosa [15] = test: Antibacterial activity against Pseudomonas aeruginosa (ATCC 27853) at concentration 32.0 uM/ml in dimethylformamide, + = resistant; summary of the method: as §1
Pseudomonas aeruginosa [16] = test: Antibacterial activity against Pseudomonas aeruginosa (ATCC 27853) at concentration 16.0 uM/ml in dimethylformamide, + = resistant; summary of the method: as §1
Pseudomonas aeruginosa [17] = test: Antibacterial activity against Pseudomonas aeruginosa (ATCC 27853) at concentration 1.0 uM/ml in dimethylformamide, + = resistant; summary of the method: as §1
Staphylococcus aureus [18] = test: Antibacterial activity against Staphylococcus aureus (ATCC 25923) at concentration 8.0 uM/ml in dimethylformamide, + = resistant; summary of the method: as §1
Pseudomonas aeruginosa [19] = test: Antibacterial activity against Pseudomonas aeruginosa (ATCC 27853) at concentration 2.0 uM/ml in dimethylformamide, + = resistant; summary of the method: as §1
Staphylococcus aureus [20] = test: Antibacterial activity against Staphylococcus aureus (ATCC 25923) at concentration 4.0 uM/ml in dimethylformamide, + = resistant; summary of the method: as §1
Staphylococcus aureus [21] = test: Antibacterial activity against Staphylococcus aureus (ATCC 25923) at concentration 0.5 uM/ml in dimethylformamide, + = resistant; summary of the method: as §1
Escherichia coli [22] = test: Antibacterial activity against Escherichia coli (ATCC 25922) at concentration 64.0 uM/ml in dimethylformamide, + = resistant; summary of the method: as §1
Escherichia coli [23] = test: Antibacterial activity against Escherichia coli (ATCC 25922) at concentration 16.0 uM/ml in dimethylformamide, + = resistant; summary of the method: as §1
Staphylococcus aureus [24] = test: Antibacterial activity against Staphylococcus aureus (ATCC 25923)i at concentration 32.0 uM/ml in dimethylformamide, + = resistant; summary of the method: as §1
Pseudomonas aeruginosa [25] = test: Antibacterial activity against Pseudomonas aeruginosa (ATCC 27853) at concentration 64.0 uM/ml in dimethylformamide, + = resistant; summary of the method: as §1

Measured: MIC

N#CC1=C(N)Oc2cc(O)ccc2C1c1ccc2c(c1)OCO2 (centres undefined)
not listed: Staphylococcus aureus [24] | Pseudomonas aeruginosa [25]
Resistant: all other assays above

N#CC1=C(N)Oc2ccc3ccccc3c2C1c1ccccc1 (centres undefined)
not listed: Staphylococcus aureus [24] | Pseudomonas aeruginosa [25]
Resistant: all other assays above

CC1(C)S[C@@H]2[C@H](NC(=O)[C@H](N)c3ccccc3)C(=O)N2[C@H]1C(=O)O
Resistant: Staphylococcus aureus [1] | Staphylococcus aureus [4] | Pseudomonas aeruginosa [5] | Escherichia coli [8] | Escherichia coli [11] | Pseudomonas aeruginosa [13] | Escherichia coli [14] | Pseudomonas aeruginosa [17] | Pseudomonas aeruginosa [19] | Staphylococcus aureus [20] | Staphylococcus aureus [21]

N#CC1=C(N)Oc2ccc3ccccc3c2C1c1cc2ccccc2nc1Cl (centres undefined)
not listed: Staphylococcus aureus [2] | Staphylococcus aureus [9] | Pseudomonas aeruginosa [25]
Resistant: all other assays above

N#CC1=C(N)Oc2cc(O)ccc2C1c1ccccc1 (centres undefined)
not listed: Staphylococcus aureus [24]
Resistant: all other assays above

N#CC1=C(N)Oc2ccc3ccccc3c2C1c1ccc2c(c1)OCO2 (centres undefined)
not listed: Staphylococcus aureus [24] | Pseudomonas aeruginosa [25]
Resistant: all other assays above

N#CC1=C(N)Oc2cc(O)ccc2C1n1ccc2ccccc21 (centres undefined)
not listed: Staphylococcus aureus [24] | Pseudomonas aeruginosa [25]
Resistant: all other assays above

N#CC1=C(N)Oc2ccc3ccccc3c2C1n1ccc2ccccc21 (centres undefined)
not listed: Staphylococcus aureus [24] | Pseudomonas aeruginosa [25]
Resistant: all other assays above

N#CC1=C(N)Oc2cc(O)ccc2C1c1cc2ccccc2nc1Cl (centres undefined)
not listed: Escherichia coli [22] | Staphylococcus aureus [24] | Pseudomonas aeruginosa [25]
Resistant: all other assays above
